# Source: PubChem (several laboratories)
# Rows were chosen to be rich in hits. Some 2.5% of all compounds tested hit in one or more screens of this group.
# Hsp90 block: tumor Hsp90 inhibitors, primary screen, cell lysate, fluorescence polarization, NCI-N417 lysate; Heat shock protein HSP 90-alpha (Homo sapiens), P07900; Cy3B-geldanamycin FP displacement; inhibition, % at 30 µM; actives 0.35% (n = 64,000); AID 429, 2006;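 active means inhibition above 50%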;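 further: 0% = tracer plus lysate wells and 100% = tracer alone without lysate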
# HEK293 NFkB inh: inhibitors of PMA/ionomycin-induced NF-kB reporter, primary screen, antigen receptor NF-kB inhibitor project, cell-based, HEK-293 luciferase reporter, luminescence; AID 465, 2006; HEK-293 NF-kB luciferase reporter; inhibition, % at 3 µM; actives 0.21% (n = 62,000);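 active means inhibition above the mean of all tested compounds plus 3 SD, cut at about 40% in these data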;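 further: 0% = stimulated DMSO wells and 100% = 10 µM reference inhibitor 5653914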
#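 Signal: luciferase luminescence; Material: HEK-293 cells with stable firefly luciferase reporter driven by four HIV NF-kB elements; Probe or stimulus: PMA with ionomycin; Replication: tested once; Times: 1 h compound pretreatment, then 16 h stimulation at 37 °C, 5% CO2; Benchmarks: DMSO and 10 µM reference inhibitor; Evaluation: per-plate % inhibition versus controls.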
# JNK3 inh: JNK3 kinase activity inhibitors, primary screen, biochemical, human, purified enzyme. Mitogen-activated protein kinase 10 (Homo sapiens), P53779. inhibition, % at 8 µM. HTS. actives 0.61% (n = 60,000). AID 746, 2007; in the data active means inhibition above about 17%;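 further: 0% = DMSO and 100% = reference inhibitor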
# AP ELISA ortho: alternative complement pathway inhibitors, primary screen, biochemical, ELISA, human serum, orthogonally pooled compounds; LPS-coated ELISA, C3 deposition; tested in compound mixtures; inhibition, % at 5 µM; actives 0.08% (n = 62,000); AID 1235, 2008;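 active means inhibition above 30% in each of the two pooled mixtures holding the compound, so the lower value exceeds 30%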;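 further: 0% = serum in Mg-EGTA without compound and 100% = EDTA serum blank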
#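 Test system: human serum alternative complement pathway, C3 deposition on LPS-coated wells; also added: Plate-bound LPS; doses: 5 µM per compound in ten-compound mixtures; schedule: 1 h at 37 °C; detection: Anti-C3 ELISA, OD 450 nm; evaluation: percent inhibition of C3 deposition onto LPS; repeats: two pool placements per compound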
# Her2 expr inh: inhibitors of Her2 protein expression, primary screen, SKBR-3 cells, AlphaScreen, 66K library; Receptor tyrosine-protein kinase erbB-2 (Homo sapiens), P04626; SKBR-3 HER2 protein level, 18-24 h; hits give low values; HER2 level % of control, % at 10 µM; actives 0.69% (n = 65,000); AID 645, 2007;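 active means HER2 level under 5% of the carrier-only control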;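 further: 100% = DMSO carrier and 0% = 500 nM PU-H71 HSP90 inhibitor; lower value means stronger loss of Her2 protein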
# Jurkat viability: cytotoxicity toward Jurkat T cells, primary screen, cytotoxicity control, cell-based, Jurkat E6.1, 60K MLSMR library; Jurkat E6.1 viability, ATP luminescence, 48 h; inhibition, % at 4 µM; actives 1.2% (n = 56,000); AID 463, 2006;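 active means inhibition above the mean inhibition of all tested compounds plus 3 SD, cut at about 28% in these data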
# Active calls of the source: *; i = inactive; nt = no result given.
SMILES,Hsp90 block,HEK293 NFkB inh,JNK3 inh,AP ELISA ortho,Her2 expr inh,Jurkat viability
O=C(NCCCn1ccnc1)c1cc(S(=O)(=O)N2CCOCC2)c(Cl)cc1Cl,nt,15,nt,20,-32*,nt
O=C1c2c(O)cc(O)cc2OC(c2ccc(O)c(O)c2)C1O (stereo unspecified),71*,nt,nt,nt,nt,nt
COc1cccc(C(=O)N2CCN(S(=O)(=O)Cc3ccccc3)CC2)c1OC,2,nt,-2,nt,119,nt
CCC(c1nnc(SCC(=O)NCCc2ccc(Cl)cc2Cl)o1)N(C)C (stereo unspecified),2,12,-5,-5,76,-3
CC(C)C(NS(=O)(=O)c1cccs1)C(=O)NCc1ccc2c(c1)OCO2 (stereo unspecified),-2,6,-1,11,106,-4
O=C(CCn1c(=O)oc2ccccc21)NCc1cccs1,-3,5,4,nt,87,2
COC(=O)c1c(C#N)c(N)nc2c1CCCC2,1,7,19*,5,83,-7
O=C1C(c2ccncc2)=C(O)c2ccccc21,-4,-30,56*,-2,83,11
Clc1ccc2[nH]c3c(c2c1)CCc1cn[nH]c1-3,3,-4,85*,8,61,3
CCOC(=O)CSc1nc2c(sc3ccccc32)c(=O)n1CCCN1CCOCC1,2,12,24*,15,94,6
COc1ccc2nc(NC(=O)Cc3ccc(OC)c(S(=O)(=O)N4CCOCC4)c3)sc2c1,-3,10,29*,4,75,-1
COC(=O)c1[nH]c2ccc(Cl)cc2c1NC(=O)CN1CCC(C(N)=O)CC1,-7,18,4,5,104,10
Cc1cc(C)nc(NCCCc2ccccc2)n1,0,18,3,-7,71,-4
O=c1c2[nH]c3ccc(F)cc3c2ncn1CCCn1ccnc1,-2,19,0,9,79,33*
COc1cc(-c2c(C#N)c(N)nc3c2CCCC3)ccc1O,0,5,12,13,91,-5
COc1ccc(CCN2C(=O)CC(N3CCN(c4ccccn4)CC3)C2=O)cc1OC (stereo unspecified),2,9,-5,33*,96,6
COc1ccc(-c2nnc(NC(=O)c3ccc(S(=O)(=O)N4COCC4(C)C)cc3)o2)cc1,1,24,-5,6,73,101*
COc1cc(NCCCC(C)=NO)c2nccc(Cl)c2c1,1,nt,nt,nt,nt,nt
CN(C)C=Nc1c(Br)cc(Br)c2nonc12,53*,3,3,9,58,3
CC(=O)c1c(C)nc(-c2ccc3c(c2)OCO3)n1O,2,6,4,-2,78,-4
Oc1ccc2ccccc2c1C=NCc1cn2ccsc2n1,9,16,5,3,-11*,-2
CCOC(=O)C1=C(C)OC(N)=C(C#N)C1c1c(C)nn(-c2ccccc2)c1Cl (stereo unspecified),nt,18,nt,12,nt,nt
CCOC(=O)C(C)Oc1cccc2c(=O)n(CC(=O)NCc3ccco3)ccc12 (stereo unspecified),-3,26,-5,16,43,96*
O=C(COc1cccc(Oc2ccccc2)c1)Nc1ncccn1,0,1,4,-10,75,-2
COc1cc(-c2nnc3n2N=C(c2ccccc2)CS3)cc(OC)c1OC,-2,35,4,6,109,52*
SMILES,Hsp90 block,HEK293 NFkB inh,JNK3 inh,AP ELISA ortho,Her2 expr inh,Jurkat viability
O=C1c2ccccc2-c2nccnc21,-5,1,6,15,84,5
O=C1C(=C(O)c2ccccc2)C(=O)c2ccccc21,-3,12,-9,16,117,5
CNC(=O)CN(C#N)c1nc(N(C)C)nc(N(C)C)n1,0,1,-12,-7,-20*,-4
OCCCc1nc2n(n1)C(c1cccs1)C=C(c1ccccc1)N2 (stereo unspecified),-6,4,3,30,88,1
CCCSc1nnc(Sc2nnnn2-c2ccccc2)s1,-1,27,0,1,19,98*
CCCCC(CC)Cn1c2nc3ccccc3nc2c2c(=N)oc(C)nc21 (stereo unspecified),-18,16,nt,4,0.9*,nt
CN[C@H](CC(C)C)C(=O)N[C@H]1C(=O)N[C@@H](CC(N)=O)C(=O)N[C@H]2C(=O)N[C@H]3C(=O)N[C@H](C(=O)N[C@H](C(=O)O)c4cc(O)cc(O)c4-c4cc3ccc4O)[C@H](O)c3ccc(c(Cl)c3)Oc3cc2cc(c3O[C@@H]2O[C@H](CO)[C@@H](O)[C@H](O)[C@H]2O[C@H]2C[C@](C)(N)[C@H](O)[C@H](C)O2)Oc2ccc(cc2Cl)[C@H]1O,i,nt,nt,nt,nt,nt
OCCN1CCN(CCCN2c3ccccc3Sc3ccc(C(F)(F)F)cc32)CC1,0,nt,-3,8,-9.1*,nt
O=C(Nc1ccccc1O)c1cc(S(=O)(=O)N2CCOCC2)c(Cl)cc1Cl,-1,0,-6,-3,82,0
COc1cc(OC)cc(C(=O)OCn2nnc3ccccc3c2=O)c1,-2,10,4,24,92,2
O=C(CC(=O)Nc1ccccn1)Nc1ccccn1,1,4,8,-21,78,-3
COc1ccc2oc(=O)c(-c3nnc(NCc4ccco4)s3)cc2c1,1,13,7,18,-11*,31
COc1ccc(C2=Nn3c(nnc3-c3ccc(OC)cc3)SC2)cc1,2,25,-2,-4,78,93*
CCc1cccc(NC2c3ccccc3C(=O)N2c2cccnc2)c1 (stereo unspecified),-5,3,1,-1,90,6
S=c1[nH]nc(-c2cccc(Br)c2)o1,2,0,19*,0,96,1
CC(=O)C1=C(C)NC(C)=C(C(C)=O)C1c1ccc(-c2ccccc2Cl)o1,-1,0,5,-8,87,6
COc1ccc(C)cc1S(=O)(=O)Nc1ccccc1C,0,15,-5,16,87,-1
CCN(CC)c1nc(C#N)cc(-c2ccc(OC)cc2)n1,-2,38,-1,18,50,41*
Cc1occc1C(=O)NC(C)C(C)(C)C (stereo unspecified),80*,17,5,14,94,2
COc1ccc(OC)c(S(=O)(=O)Nc2ccc(O)c3ccccc23)c1,16,0,-8,5,1.2*,25
COC(=O)C1=C(C)N(c2cccc3ccccc23)C(=O)C1,51*,4,-3,4,167,-3
CNc1nc(C)c(C(=O)OCc2ccccc2)s1,-1,5,6,2,117,66*
COc1ccc(CC(=O)Nc2cccc(-c3nnc(-c4cccc(C)c4)o3)c2)cc1OC,-1,0,9,63,-0.4*,43*
COc1cccc(NC(=O)CCCn2c(=O)[nH]c3ccccc3c2=O)c1,4,19,19*,-5,100,-2
CCOc1cc2[nH]c(=O)n(CCC(=O)N3CCN(c4ccccc4OC)CC3)c(=O)c2cc1OCC,0,16,-7,2,97,3
CCOC(=O)c1sc(NC(=O)CSc2nnc(-c3ccc(OC)cc3)n2CCOC)nc1C,85*,11,1,19,141,4
CC(=O)Oc1cc(OC(C)=O)c2c(C)cc(=O)oc2c1,3,10,4,-1,92,0
CCOC(=O)c1cccc(N2C(N)=NC(N)=NC2(C)C)c1,1,14,-11,13,74,1
